In PMC1976451 (Nucleic Acids Research, 2007):
Entries after “also recorded” stand apart in the source; their conditions may differ.

How the values were obtained:
[1] = system: human β-globin thalassemic intron 2 mutated splice site at nucleotide 705 (pLuc705 cells); experiment: Nuclear activity assay; assay type: cell-based; conditions: 24 h; for luciferase activity in 60% serum: 60% serum-containing medium; for reduction of luciferase activity in 10% serum: versus 0% serum, R9−PMO data not shown; for luciferase activity over the background: 1 μM, OptiMEM with or without 10% serum, RLU per microgram protein; for relative nuclear antisense activity in the oligoarginine, RX, RXR and RB panels: 1 and 5 μM; for luciferase activity compared with conjugates with 8 and 7 repeats: 10 μM
How it was run: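 Splice-correction luciferase assay in pLuc705 cells, seeded 20 h before at 30 000 cells/well. Cells washed, then treated 24 h with conjugate at 1, 5 or 10 μM in OptiMEM with 0, 10, 30 or 60% serum. Lysed 30 min at 4°C, clarified at 1000g, and luminescence read after adding luciferase reagent. RLU normalised per μg protein (BCA). Mean ± SD of 6–9 points, three independent experiments.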

[2] = system: pLuc705 cells; experiment: MTT cell viability assay; assay type: cell-based, human; conditions: for inhibition of cell proliferation by monomers: 500 μM each, individually or in combination
How it was run: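 pLuc705 cells seeded 20 h before at 9000 cells/well. Exposed 24 h to 0, 2, 10, 20, 40 or 60 μM conjugate in OptiMEM with 10% serum; arginine and X monomers given at 500 μM alone or combined. Phase images taken first, then MTT at 0.5 mg/ml final for 4 h at 37°C and DMSO/0.01M HCl 10 min. A540 read; % viability relative to mean of untreated wells; six points, two experiments.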

[3] = system: pLuc705 cells; experiment: Microscopic images of treated cells; assay type: cell-based, human; conditions: 60 μM, OptiMEM with 10% serum, 24 h, ×100
How it was run: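 pLuc705 cells seeded at 9000 cells/well 20 h before treatment, then exposed 24 h to conjugate or vehicle in OptiMEM with 10% serum. Phase-contrast images were taken directly in culture medium on an inverted microscope, before the MTT read-out on the same wells.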

[4] = system: pLuc705 cells; experiment: Propidium iodide membrane integrity; assay type: cell-based, human; conditions: for membrane damage / PI histogram shift with 0.5 or 5 h treatment: 60 μM, 0.5 and 5 h; for effect of addition of 10% serum on membrane toxicity: (RX)8−PMO data not shown; for effect on membrane integrity at higher concentrations: up to 60 µM tested
[5] = system: fresh rat red blood cells; experiment: Hemolysis assay; assay type: cell-based; conditions: 60 μM, 1 h at 37°C, hemoglobin release (absorbance at 540 nm); four data points from two independent experiments
How it was run: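 Fresh rat blood red cells exposed 1 h at 37°C to conjugate at 60 μM, with PBS as background and 0.005% TX-100 as positive control. Released hemoglobin read as absorbance at 540 nm. Mean ± SD of four data points from two independent experiments.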

[6] = cited from earlier work
[7] = system: pLuc705 cells; experiment: Cell uptake assay; assay type: cell-based, human; conditions: 2 μM, media containing 30 and 60% serum
How it was run: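 pLuc705 cells (HeLa stably carrying luciferase interrupted by β-globin intron 2 with mutated splice site at 705) seeded 20 h before at 100 000 cells/well. Treated 24 h with 2 μM 3′-carboxyfluorescein-tagged conjugate in OptiMEM with 0, 10, 30 or 60% serum. Trypsin 10 min at 37°C strips membrane-bound material, then cells are washed and analysed by flow cytometry. Mean fluorescence ± SD, six points, two independent experiments.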

[8] = system: human liver HepG2 cells; experiment: MTT toxicity in HepG2 cells; assay type: cell-based; conditions: up to 60 μM, data not shown
How it was run: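 HepG2 cells kept in RPMI 1640 with 2 mM L-glutamine, 100 U/ml penicillin and 10% FBS at 37°C, 5% CO2. Treatments were in OptiMEM with or without FBS. MTT added to a final 0.5 mg/ml for 4 h at 37°C. Most of the medium was replaced with DMSO containing 0.01M HCl for 10 min at 37°C. A540 was normalized to the mean of untreated wells.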

RRRRRRRRXB [R8−PMO]
luciferase activity in 60% serum [1]: no activity
reduction of luciferase activity in 10% serum [1]: approximately 30%

CC(=O)N[C@@H](CCCNC(=N)N)C(=O)NCCCCCC(=O)N[C@@H](CCCNC(=N)N)C(=O)NCCCCCC(=O)N[C@@H](CCCNC(=N)N)C(=O)NCCCCCC(=O)N[C@@H](CCCNC(=N)N)C(=O)NCCCCCC(=O)N[C@@H](CCCNC(=N)N)C(=O)NCCCCCC(=O)N[C@@H](CCCNC(=N)N)C(=O)NCCCCCC(=O)N[C@@H](CCCNC(=N)N)C(=O)NCCCCCC(=O)N[C@@H](CCCNC(=N)N)C(=O)NCCCCCC(=O)NCCC(=O)N1CCN(P(=O)(OC[C@@H]2CN(P(=O)(OC[C@@H]3CN(P(=O)(OC[C@@H]4CN(P(=O)(OC[C@@H]5CN(P(=O)(OC[C@@H]6CN(P(=O)(OC[C@@H]7CN(P(=O)(OC[C@@H]8CN(P(=O)(OC[C@@H]9CN(P(=O)(OC[C@@H]%10CN(P(=O)(OC[C@@H]%11CN(P(=O)(OC[C@@H]%12CN(P(=O)(OC[C@@H]%13CN(P(=O)(OC[C@@H]%14CN(P(=O)(OC[C@@H]%15CN(P(=O)(OC[C@@H]%16CN(P(=O)(OC[C@@H]%17CN(P(=O)(OC[C@@H]%18CN(P(=O)(OC[C@@H]%19CN(C(C)=O)C[C@H](n%20cnc%21c(N)ncnc%21%20)O%19)N(C)C)C[C@H](n%19ccc(N)nc%19=O)O%18)N(C)C)C[C@H](n%18cnc%19c(N)ncnc%19%18)O%17)N(C)C)C[C@H](n%17cc(C)c(=O)[nH]c%17=O)O%16)N(C)C)C[C@H](n%16cc(C)c(=O)[nH]c%16=O)O%15)N(C)C)C[C@H](n%15cnc%16c(=O)[nH]c(N)nc%16%15)O%14)N(C)C)C[C@H](n%14cnc%15c(N)ncnc%15%14)O%13)N(C)C)C[C@H](n%13ccc(N)nc%13=O)O%12)N(C)C)C[C@H](n%12cc(C)c(=O)[nH]c%12=O)O%11)N(C)C)C[C@H](n%11ccc(N)nc%11=O)O%10)N(C)C)C[C@H](n%10ccc(N)nc%10=O)O9)N(C)C)C[C@H](n9cnc%10c(N)ncnc%109)O8)N(C)C)C[C@H](n8cc(C)c(=O)[nH]c8=O)O7)N(C)C)C[C@H](n7cc(C)c(=O)[nH]c7=O)O6)N(C)C)C[C@H](n6ccc(N)nc6=O)O5)N(C)C)C[C@H](n5cc(C)c(=O)[nH]c5=O)O4)N(C)C)C[C@H](n4ccc(N)nc4=O)O3)N(C)C)C[C@H](n3ccc(N)nc3=O)O2)N(C)C)CC1 (some centres unmarked) [(RX)8−PMO]
luciferase activity over the background [1]: 10–15 fold
relative nuclear activity at 2 μM ([1]; 2 μM, OptiMEM with 10% serum, eleven conjugates with 0-8 X compared): highest activity
change of luciferase activity on addition of 10% serum ([1]; 5 μM): nearly doubled
relative nuclear activity at 5 μM ([1]; 5 μM, OptiMEM with 10% serum, eleven conjugates with 0-8 X compared): highest activities
relative nuclear antisense activity in the oligoarginine, RX, RXR and RB panels [1]: highest nuclear antisense activities
cell viability ([2]; 60 μM, OptiMEM with 10% serum, 24 h, mean of six data points): 40%
appearance of treated cells (microscopic images) [3]: rounded and detached from the culture well
membrane damage / PI histogram shift with 0.5 or 5 h treatment [4]: little immediate membrane damage
effect of addition of 10% serum on membrane toxicity ([4]; 24 h): significantly reduced membrane toxicity
effect on membrane integrity at higher concentrations [4]: significantly affect membrane integrity
hemolytic activity [5]: compatible with red blood cells
stability (of the peptide portion) in cells [6]: completely degraded

RRRRRRRRRXB [R9−PMO]
luciferase activity in 60% serum [1]: no activity
reduction of luciferase activity in 10% serum [1]: approximately 30%

RXRXRXRXRXB [(RX)5−PMO]
luciferase activity compared with conjugates with 8 and 7 repeats [1]: much lower luciferase activity

RXRXRXB [(RX)3−PMO]
luciferase activity compared with conjugates with 8 and 7 repeats [1]: much lower luciferase activity

NCCCCCC(=O)O [X, 6-aminohexanoic acid]
inhibition of cell proliferation by monomers [2]: no inhibition of cell proliferation

RBRBRBRBRBRBRBRBB [(RB)8−PMO]
change of luciferase activity on addition of 10% serum ([1]; 5 μM): nearly doubled
stability (of the peptide portion) in cells [6]: only partially degraded

RXRRXRRXRRXRXB [(RXR)4−PMOF]
effect of higher serum concentrations on uptake [7]: decreased

N=C(N)NCCC[C@H](N)C(=O)O [arginine]
inhibition of cell proliferation by monomers [2]: no inhibition of cell proliferation

RBRBRBRBRBB [(RB)5−PMO]
luciferase activity compared with conjugates with 8 and 7 repeats [1]: much lower luciferase activity

RXRRXRRXRRXRXB [(RXR)4−PMO]
luciferase activity over the background [1]: 10–15 fold
change of luciferase activity on addition of 10% serum ([1]; 5 μM): nearly doubled
relative nuclear antisense activity in the oligoarginine, RX, RXR and RB panels [1]: highest nuclear antisense activities
toxicity in HepG2 cells [8]: dose-dependent inhibition of cell proliferation
appearance of treated cells (microscopic images) [3]: rounded and detached from the culture well
membrane damage / PI histogram shift with 0.5 or 5 h treatment [4]: slight shift towards the PI+ region; also recorded: little immediate membrane damage
cells in the PI+ region ([4]; 60 µM, 24 h, serum-free medium, flow cytometry): 57%
effect of addition of 10% serum on membrane toxicity ([4]; 24 h): significantly reduced membrane toxicity
effect on membrane integrity at higher concentrations [4]: significantly affect membrane integrity
hemolytic activity [5]: compatible with red blood cells

RBRBRBB [(RB)3−PMO]
luciferase activity compared with conjugates with 8 and 7 repeats [1]: much lower luciferase activity
